{
  "source": "ChEMBL document CHEMBL4229344",
  "about": "(Eur J Med Chem, 2018)",
  "key": {"[1]": {"molecular_target": "Activin receptor type-1-like (Homo sapiens) (UniProt P37023)", "experiment": "Binding affinity to wild-type human ACVRL1 (L164 to Q503 residues) expressed in bacterial expression system assessed as residual binding level at 1 uM by Kinomescan method relative to control", "summary_of_the_method": "(§1)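 Single-concentration (1 μM) competition-binding screen run by KINOMEscan against a panel of 468 purified kinases and mutants. The read-out is the relative binding activity of the test compound to each kinase.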"}, "[2]": {"test_system": "Epidermal growth factor receptor (Homo sapiens), P00533 [UNDEFINED MUTATION]", "experiment": "Binding affinity to human partial length EGFR L747-E749del/A750P mutant expressed in bacterial expression system assessed as residual binding level at 1 uM by Kinomescan method relative to control", "summary_of_the_method": "(§2)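 Kinome-wide single-concentration binding screen (KINOMEscan) at 1 μM against a panel of 468 purified kinases and mutants. Read-out is relative binding of each kinase compared with control. Selectivity across the panel was summarised as an S(10) score.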"}, "[3]": {"molecular_target": "Misshapen-like kinase 1 (Homo sapiens) (UniProt Q8N4C8)", "experiment": "Binding affinity to wild-type human partial length MINK (M1 to K312 residues) expressed in mammalian expression system assessed as residual binding level at 1 uM by Kinomescan method relative to control", "summary_of_the_method": "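Kinome-wide competition binding screen against a panel of 468 purified kinases/mutants, with the test compound at a single concentration of 1 μM. Read-out is the relative binding activity of each kinase in the presence of compound.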"}, "[4]": {"molecular_target": "Mitogen-activated protein kinase kinase kinase 1 (Homo sapiens) (UniProt Q13233)", "sequence (Q13233 whole entry, the tested form may be a part)": "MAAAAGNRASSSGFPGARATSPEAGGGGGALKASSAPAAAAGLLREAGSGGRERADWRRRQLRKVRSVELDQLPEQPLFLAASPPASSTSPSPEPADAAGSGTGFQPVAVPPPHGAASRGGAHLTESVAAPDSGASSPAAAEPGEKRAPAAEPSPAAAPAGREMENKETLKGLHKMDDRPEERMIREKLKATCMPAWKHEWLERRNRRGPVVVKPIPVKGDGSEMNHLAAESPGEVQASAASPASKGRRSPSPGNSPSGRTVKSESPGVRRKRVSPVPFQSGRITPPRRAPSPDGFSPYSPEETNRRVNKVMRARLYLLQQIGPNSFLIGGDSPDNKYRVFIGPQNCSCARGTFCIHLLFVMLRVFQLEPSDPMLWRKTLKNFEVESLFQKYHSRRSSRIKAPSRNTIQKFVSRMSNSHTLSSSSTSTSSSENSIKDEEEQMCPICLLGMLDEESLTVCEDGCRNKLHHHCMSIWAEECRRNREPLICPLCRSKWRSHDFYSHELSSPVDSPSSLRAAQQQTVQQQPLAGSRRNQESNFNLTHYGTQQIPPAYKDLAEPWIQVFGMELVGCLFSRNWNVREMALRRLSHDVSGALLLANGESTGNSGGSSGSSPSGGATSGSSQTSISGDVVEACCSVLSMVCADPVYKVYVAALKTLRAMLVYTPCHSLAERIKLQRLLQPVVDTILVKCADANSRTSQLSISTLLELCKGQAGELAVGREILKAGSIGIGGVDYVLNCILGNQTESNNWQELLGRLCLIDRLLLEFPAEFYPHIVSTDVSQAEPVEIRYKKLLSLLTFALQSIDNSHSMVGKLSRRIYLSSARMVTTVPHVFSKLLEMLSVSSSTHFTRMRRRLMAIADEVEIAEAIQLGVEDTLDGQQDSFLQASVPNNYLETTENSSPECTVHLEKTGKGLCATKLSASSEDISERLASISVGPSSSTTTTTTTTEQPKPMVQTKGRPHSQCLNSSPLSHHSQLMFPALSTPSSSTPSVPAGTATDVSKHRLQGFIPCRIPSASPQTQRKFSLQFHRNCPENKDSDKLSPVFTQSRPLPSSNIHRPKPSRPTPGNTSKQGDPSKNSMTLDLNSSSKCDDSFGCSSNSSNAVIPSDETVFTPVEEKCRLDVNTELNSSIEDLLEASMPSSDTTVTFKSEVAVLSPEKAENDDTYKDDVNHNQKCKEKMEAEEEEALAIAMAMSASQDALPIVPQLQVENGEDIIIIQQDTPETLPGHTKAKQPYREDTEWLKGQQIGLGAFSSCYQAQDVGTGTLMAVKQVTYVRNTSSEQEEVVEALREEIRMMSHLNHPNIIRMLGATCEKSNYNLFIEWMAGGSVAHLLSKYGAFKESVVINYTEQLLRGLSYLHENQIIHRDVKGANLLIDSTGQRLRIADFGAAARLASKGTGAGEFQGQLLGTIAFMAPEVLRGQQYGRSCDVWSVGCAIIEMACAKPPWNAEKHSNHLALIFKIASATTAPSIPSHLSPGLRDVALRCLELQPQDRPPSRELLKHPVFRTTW", "experiment": "Binding affinity to wild-type human partial length MAP3K1 (L1202 to W1512 residues) expressed in mammalian expression system assessed as residual binding level at 1 uM by Kinomescan method relative to control"}, "[5]": {"test_system": "EOL1", "experiment": "Antitumor activity against human EOL-1 cells xenografted in nu/nu mouse assessed as tumor growth inhibition at 25 mg/kg/day, ip", "format": "functional", "settings": "read-out: TGI", "summary_of_the_method": "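Female nu/nu mice (6 weeks) given subcutaneous right-flank injection of 5 million EOL-1 cells in PBS/Matrigel 1:1. At 200–400 mm3 tumors, randomized to groups of 6 and dosed daily i.p. for 14 days at 25, 50 or 100 mg/kg/d in 0.5% methylcellulose/0.4% Tween80. Tumor volume = W²×L/2, measured daily.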"}, "[6]": {"molecular_target": "Mitogen-activated protein kinase 12 (Homo sapiens) (UniProt P53778)", "sequence (P53778 whole entry, the tested form may be a part)": "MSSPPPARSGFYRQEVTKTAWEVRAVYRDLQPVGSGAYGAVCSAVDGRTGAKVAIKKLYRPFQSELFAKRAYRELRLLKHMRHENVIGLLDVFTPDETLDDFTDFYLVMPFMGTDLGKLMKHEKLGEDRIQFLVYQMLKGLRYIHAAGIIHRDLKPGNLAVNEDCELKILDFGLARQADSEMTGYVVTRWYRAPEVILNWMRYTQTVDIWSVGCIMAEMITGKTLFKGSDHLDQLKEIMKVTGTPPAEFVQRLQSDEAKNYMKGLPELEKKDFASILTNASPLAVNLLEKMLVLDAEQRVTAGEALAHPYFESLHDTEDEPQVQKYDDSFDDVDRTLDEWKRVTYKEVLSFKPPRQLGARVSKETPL", "experiment": "Binding affinity to wild-type human full length p38-gamma (M1 to L367 residues) expressed in mammalian expression system assessed as residual binding level at 1 uM by Kinomescan method relative to control", "summary_of_the_method": "(§3)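 KINOMEscan competition binding against 468 purified kinases/mutants, test compound at 1 µM; residual binding relative to control.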"}, "[7]": {"molecular_target": "Casein kinase I isoform gamma-2 (Homo sapiens) (UniProt P78368)", "experiment": "Binding affinity to wild-type human full length CSNK1G2 (M1 to K415 residues) expressed in bacterial expression system assessed as residual binding level at 1 uM by Kinomescan method relative to control", "summary_of_the_method": "as §1"}, "[8]": {"molecular_target": "Serine/threonine-protein kinase STK11 (Homo sapiens) (UniProt Q15831)", "sequence (Q15831 whole entry, the tested form may be a part)": "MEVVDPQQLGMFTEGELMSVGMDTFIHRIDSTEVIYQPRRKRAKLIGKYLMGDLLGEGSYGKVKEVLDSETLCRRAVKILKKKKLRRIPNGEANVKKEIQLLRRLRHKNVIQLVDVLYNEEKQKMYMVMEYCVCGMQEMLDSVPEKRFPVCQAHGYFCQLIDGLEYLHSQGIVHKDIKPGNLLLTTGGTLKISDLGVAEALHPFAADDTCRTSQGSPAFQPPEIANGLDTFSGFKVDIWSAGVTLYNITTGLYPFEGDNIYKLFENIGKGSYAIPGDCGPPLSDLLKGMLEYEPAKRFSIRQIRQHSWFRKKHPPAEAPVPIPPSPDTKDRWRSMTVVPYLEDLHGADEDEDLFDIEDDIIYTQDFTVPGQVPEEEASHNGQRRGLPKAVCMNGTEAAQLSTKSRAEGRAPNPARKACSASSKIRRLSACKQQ", "experiment": "Binding affinity to wild-type human full length LKB1 (M1 to Q433 residues) expressed in bacterial expression system assessed as residual binding level at 1 uM by Kinomescan method relative to control", "summary_of_the_method": "as §1"}, "[9]": {"test_system": "Rattus norvegicus", "experiment": "Apparent volume of distribution in Sprague-Dawley rat at 10 mg/kg, po", "format": "ADME, organism-based", "settings": "in vivo"}, "[10]": {"molecular_target": "Serine/threonine-protein kinase Nek7 (Homo sapiens) (UniProt Q8TDX7)", "experiment": "Binding affinity to wild-type human full length NEK7 (M1 to S302 residues) expressed in bacterial expression system assessed as residual binding level at 1 uM by Kinomescan method relative to control", "summary_of_the_method": "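Single-concentration KINOMEscan (DiscoverX) binding screen at 1 μM against a panel of 468 purified kinases and mutants. The read-out is binding relative to control.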"}, "[11]": {"molecular_target": "Casein kinase I isoform epsilon (Homo sapiens) (UniProt P49674)", "sequence (P49674 whole entry, looked up, the tested form may be a part, canonical isoform)": "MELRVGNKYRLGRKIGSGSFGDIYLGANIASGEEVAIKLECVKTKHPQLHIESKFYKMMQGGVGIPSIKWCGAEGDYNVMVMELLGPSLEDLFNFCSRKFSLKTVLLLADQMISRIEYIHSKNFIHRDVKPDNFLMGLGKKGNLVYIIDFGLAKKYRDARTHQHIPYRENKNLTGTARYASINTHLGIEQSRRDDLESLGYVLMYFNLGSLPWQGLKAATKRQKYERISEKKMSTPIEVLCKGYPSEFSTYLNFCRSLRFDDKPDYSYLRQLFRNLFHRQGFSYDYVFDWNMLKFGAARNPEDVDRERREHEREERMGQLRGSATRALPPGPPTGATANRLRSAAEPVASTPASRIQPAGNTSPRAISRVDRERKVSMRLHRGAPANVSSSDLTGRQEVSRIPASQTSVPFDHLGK", "experiment": "Binding affinity to wild-type human full length CSNK1E (M1 to K416 residues) expressed in bacterial expression system assessed as residual binding level at 1 uM by Kinomescan method relative to control", "summary_of_the_method": "as §1"}, "[12]": {"test_system": "Epidermal growth factor receptor (Homo sapiens), P00533 [T790M]", "experiment": "Binding affinity to human partial length EGFR T790M mutant (R669 to G1022 residues) expressed in mammalian expression system assessed as residual binding level at 1 uM by Kinomescan method relative to control", "summary_of_the_method": "as §2"}, "[13]": {"molecular_target": "Ephrin type-A receptor 1 (Homo sapiens) (UniProt P21709)", "experiment": "Binding affinity to wild-type human partial length EPHA1 (V588 to I913 residues) expressed in bacterial expression system assessed as residual binding level at 1 uM by Kinomescan method relative to control"}, "[14]": {"test_system": "Receptor-type tyrosine-protein kinase FLT3 (Homo sapiens), P36888 [D835H]", "experiment": "Binding affinity to human partial length FLT3 D835H mutant (V592 to Y969 residues) expressed in bacterial expression system assessed as residual binding level at 1 uM by Kinomescan method relative to control", "summary_of_the_method": "as §2"}, "[15]": {"molecular_target": "Epithelial discoidin domain-containing receptor 1 (Homo sapiens, UniProt Q08345)", "experiment": "Inhibition of DDR1 (unknown origin) using poly(4:1 Glu,Tyr) peptide as substrate preincubated for 1 hr followed by addition of ATP and measured after 30 mins by ADP-Glo bioluminescence assay"}, "[16]": {"molecular_target": "Serine/threonine-protein kinase WNK2 (Homo sapiens) (UniProt Q9Y3S1)", "experiment": "Binding affinity to wild-type human partial length WNK2 (V47 to D482 residues) expressed in mammalian expression system assessed as residual binding level at 1 uM by Kinomescan method relative to control"}, "[17]": {"experiment": "Tmax in Sprague-Dawley rat at 10 mg/kg, po", "format": "ADME, organism-based", "settings": "in vivo", "summary_of_the_method": "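Male Sprague-Dawley rats, 6–8 weeks old and fasted overnight, dosed IV at 1 mg/kg or PO at 10 mg/kg. Formulation was 5% DMSO/40% PEG400/55% saline (1 mg/mL). Jugular blood collected on heparin from 1 min to 8 h (IV) or 5 min to 24 h (PO). Plasma separated by centrifugation at 2–8 °C and stored at −80 °C.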"}, "[18]": {"molecular_target": "Serine/threonine-protein kinase PLK1 (Homo sapiens) (UniProt P53350)", "sequence (P53350 whole entry, the tested form may be a part)": "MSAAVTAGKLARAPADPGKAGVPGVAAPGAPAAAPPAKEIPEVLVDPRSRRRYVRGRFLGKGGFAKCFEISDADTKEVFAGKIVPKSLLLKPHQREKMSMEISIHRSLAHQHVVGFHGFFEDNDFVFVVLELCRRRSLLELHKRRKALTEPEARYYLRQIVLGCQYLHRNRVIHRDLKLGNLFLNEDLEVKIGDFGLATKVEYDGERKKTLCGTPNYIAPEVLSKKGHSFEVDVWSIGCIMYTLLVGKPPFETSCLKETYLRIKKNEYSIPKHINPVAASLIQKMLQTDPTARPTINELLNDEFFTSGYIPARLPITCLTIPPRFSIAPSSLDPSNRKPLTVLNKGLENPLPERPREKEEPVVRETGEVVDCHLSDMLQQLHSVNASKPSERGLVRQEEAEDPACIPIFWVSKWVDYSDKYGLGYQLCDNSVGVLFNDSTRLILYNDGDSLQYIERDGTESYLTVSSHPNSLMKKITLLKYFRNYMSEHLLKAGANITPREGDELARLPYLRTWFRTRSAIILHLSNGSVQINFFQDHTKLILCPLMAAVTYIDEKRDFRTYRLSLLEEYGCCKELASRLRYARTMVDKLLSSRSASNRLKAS", "experiment": "Binding affinity to wild-type human partial length PLK1 (A33 to F325 residues) expressed in mammalian expression system assessed as residual binding level at 1 uM by Kinomescan method relative to control"}, "[19]": {"molecular_target": "Dual specificity tyrosine-phosphorylation-regulated kinase 1B (Homo sapiens) (UniProt Q9Y463)", "sequence (Q9Y463 whole entry, looked up, the tested form may be a part)": "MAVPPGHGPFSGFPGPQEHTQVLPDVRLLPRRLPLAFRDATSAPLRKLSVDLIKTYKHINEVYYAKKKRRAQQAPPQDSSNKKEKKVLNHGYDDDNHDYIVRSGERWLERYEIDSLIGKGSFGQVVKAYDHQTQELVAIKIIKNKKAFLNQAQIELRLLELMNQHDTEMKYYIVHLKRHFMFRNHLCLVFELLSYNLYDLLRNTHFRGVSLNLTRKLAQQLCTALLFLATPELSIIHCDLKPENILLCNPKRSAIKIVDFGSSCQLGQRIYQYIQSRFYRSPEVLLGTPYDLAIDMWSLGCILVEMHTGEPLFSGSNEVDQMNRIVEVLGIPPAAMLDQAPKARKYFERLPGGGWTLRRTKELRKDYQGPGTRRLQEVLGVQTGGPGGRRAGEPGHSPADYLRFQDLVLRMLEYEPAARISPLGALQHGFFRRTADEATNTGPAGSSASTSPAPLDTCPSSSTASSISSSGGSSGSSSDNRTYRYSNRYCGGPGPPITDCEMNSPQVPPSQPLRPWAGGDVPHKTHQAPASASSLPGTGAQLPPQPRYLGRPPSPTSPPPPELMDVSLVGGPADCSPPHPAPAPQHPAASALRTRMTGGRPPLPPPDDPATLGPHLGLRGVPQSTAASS", "experiment": "Binding affinity to wild-type human full length DYRK1B (M1 to S629 residues) expressed in bacterial expression system assessed as residual binding level at 1 uM by Kinomescan method relative to control", "summary_of_the_method": "as §3"}, "[20]": {"molecular_target": "Phosphatidylinositol 4,5-bisphosphate 3-kinase catalytic subunit beta isoform (Homo sapiens) (UniProt P42338)", "sequence (P42338 whole entry, looked up, the tested form may be a part, canonical isoform)": "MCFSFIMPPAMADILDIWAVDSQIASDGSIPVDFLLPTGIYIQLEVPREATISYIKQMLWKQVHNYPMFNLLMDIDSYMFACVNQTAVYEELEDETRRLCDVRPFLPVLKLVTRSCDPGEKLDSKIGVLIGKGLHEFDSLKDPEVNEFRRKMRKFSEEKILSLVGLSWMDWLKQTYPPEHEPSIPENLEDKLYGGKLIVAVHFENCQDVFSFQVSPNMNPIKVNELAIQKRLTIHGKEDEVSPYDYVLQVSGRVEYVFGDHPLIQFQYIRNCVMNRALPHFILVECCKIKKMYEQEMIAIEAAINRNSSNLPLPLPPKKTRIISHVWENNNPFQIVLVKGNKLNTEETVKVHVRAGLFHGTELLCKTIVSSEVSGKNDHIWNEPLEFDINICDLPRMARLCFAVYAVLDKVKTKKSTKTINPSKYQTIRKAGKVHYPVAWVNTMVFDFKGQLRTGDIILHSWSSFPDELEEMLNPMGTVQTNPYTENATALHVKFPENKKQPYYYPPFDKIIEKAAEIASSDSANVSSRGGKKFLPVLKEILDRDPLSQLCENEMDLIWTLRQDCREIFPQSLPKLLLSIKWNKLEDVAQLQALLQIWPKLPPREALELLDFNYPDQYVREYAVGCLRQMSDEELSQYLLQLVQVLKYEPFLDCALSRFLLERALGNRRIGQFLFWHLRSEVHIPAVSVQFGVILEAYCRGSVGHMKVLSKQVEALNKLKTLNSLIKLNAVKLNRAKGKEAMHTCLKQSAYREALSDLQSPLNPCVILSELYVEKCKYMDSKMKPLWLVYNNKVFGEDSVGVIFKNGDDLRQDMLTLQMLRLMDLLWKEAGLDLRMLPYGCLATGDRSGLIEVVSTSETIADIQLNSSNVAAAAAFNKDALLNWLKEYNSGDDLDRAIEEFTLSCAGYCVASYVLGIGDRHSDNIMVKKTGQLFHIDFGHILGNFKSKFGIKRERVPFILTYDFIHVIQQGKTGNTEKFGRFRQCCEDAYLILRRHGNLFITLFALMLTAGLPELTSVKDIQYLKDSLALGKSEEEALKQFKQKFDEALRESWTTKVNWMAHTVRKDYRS", "experiment": "Binding affinity to wild-type human partial length PIK3CB (P118 to S1070 residues) expressed in mammalian expression system assessed as residual binding level at 1 uM by Kinomescan method relative to control"}},
  "data": [
    {"smiles": "Cc1ccc(NC(=O)c2ccc(CN(CCN(C)C)C(=O)c3cccnc3)cc2)cc1Nc1nccc(-c2cccnc2)n1", "values": [
      {"measurement": "Activity", "setting": "[1]", "result": 100, "unit": "%"},
      {"measurement": "Activity", "setting": "[2]", "result": 77, "unit": "%"},
      {"measurement": "Activity", "setting": "[3]", "result": 75, "unit": "%"},
      {"measurement": "Activity", "setting": "[4]", "result": 88, "unit": "%"},
      {"measurement": "inhibition in vivo at 25 mg/kg/day", "setting": "[5]", "result": 71.5, "unit": "%"},
      {"measurement": "Activity", "setting": "[6]", "result": 69, "unit": "%"},
      {"measurement": "Activity", "setting": "[7]", "result": 99, "unit": "%"},
      {"measurement": "Activity", "setting": "[8]", "result": 99, "unit": "%"},
      {"measurement": "Vz", "setting": "[9]", "result": 256.181, "unit": "L/kg"},
      {"measurement": "Activity", "setting": "[10]", "result": 96, "unit": "%"},
      {"measurement": "Activity", "setting": "[11]", "result": 97, "unit": "%"},
      {"measurement": "Activity", "setting": "[12]", "result": 100, "unit": "%"},
      {"measurement": "Activity", "setting": "[13]", "result": 100, "unit": "%"},
      {"measurement": "Activity", "setting": "[14]", "result": 100, "unit": "%"},
      {"measurement": "IC50", "setting": "[15]", "result": 2460, "unit": "nM"},
      {"measurement": "Activity", "setting": "[16]", "result": 100, "unit": "%"},
      {"measurement": "Tmax", "setting": "[17]", "result": 1.5, "unit": "h"},
      {"measurement": "Activity", "setting": "[18]", "result": 100, "unit": "%"},
      {"measurement": "Activity", "setting": "[19]", "result": 51, "unit": "%"},
      {"measurement": "Activity", "setting": "[20]", "result": 100, "unit": "%"}
    ]}
  ]
}
